Screening data from PubChem BioAssay.
ROMK primary: modulators of human ROMK potassium channel. B-score at 10 µM. AID 1918. Tet-inducible ROMK, thallium flux fluorescence; actives lie on both sides. P48048. hit rate 2% among 130,000;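 active means signal ratio slope over the read window, or its plate-corrected B-score, at least 3 SD from the plate mean, either direction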;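 further: B-score of the F/F0 ratio slope over 7 to 12 s after thallium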
Target sequence (P48048 whole entry, looked up): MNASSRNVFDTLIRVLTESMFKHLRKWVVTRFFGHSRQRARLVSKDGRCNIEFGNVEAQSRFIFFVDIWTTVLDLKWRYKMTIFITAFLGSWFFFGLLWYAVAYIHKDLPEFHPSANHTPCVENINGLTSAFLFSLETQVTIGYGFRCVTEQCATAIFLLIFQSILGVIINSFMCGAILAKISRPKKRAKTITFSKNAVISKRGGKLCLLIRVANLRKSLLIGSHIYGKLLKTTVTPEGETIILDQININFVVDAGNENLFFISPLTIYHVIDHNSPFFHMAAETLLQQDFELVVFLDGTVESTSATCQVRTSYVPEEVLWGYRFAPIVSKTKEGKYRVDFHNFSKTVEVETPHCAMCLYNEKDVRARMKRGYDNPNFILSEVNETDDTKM
ABCB1 inh: blocks JC-1 efflux by human ABCB1 transporter; CCRF-Adr cells, flow cytometry; inhibition, % at 6.6 µM; hit rate 0.067% among 190,000; in the data active means inhibition above about 40%;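 further: 0% = vehicle and 100% = reference inhibitor; higher value means more JC-1 retained so stronger ABCB1 efflux block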
zfTRPN1 agonist: zebrafish TRPN1 (NompC) channel agonism | HEK293 zebrafish TRPN1-YFP, Fluo-8 calcium fluorescence; 100% = response to 87 µM carbachol | AID 1424 | hit rate 0.18% among 220,000 | activation, % at 3 µM;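 active means activation above its plate's cutoff, the mean activation of test wells on that plate plus 3 SD, cut at about 19% in these data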;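 further: 0% = DMSO alone and 100% = 87 µM carbachol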
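Assay system: Zebrafish TRPN1-YFP in HEK293 cells | Incubation: Dye loading 1 h at 37 °C, then 30 min room temperature | Measured by: Kinetic Fluo-8 fluorescence, ex 470-495, em 515-575 nm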
ABCG2 inh: blocks JC-1 efflux by human ABCG2 transporter; IgMXP3 cells, flow cytometry; hit rate 0.1% among 190,000; Q9UNQ0; inhibition, % at 6.6 µM;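 active means inhibition above 80%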;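 further: 0% = DMSO and 100% = nicardipine control wells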
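Test system: ABCG2 IgMXP3 and barcoded ABCB1 CCRF-Adr cell mix; Schedule: cells with compound and JC-1, 10 min at 25 °C, rotating, no wash; Technique: flow cytometry of retained JC-1 fluorescence; Measure: % inhibition of efflux relative to nicardipine and DMSO; Controls: nicardipine high and DMSO low controls.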
Biofilm kill mix: mixtures killing C. albicans biofilm. C. albicans biofilm persisters + clotrimazole, fluorescence viability; primary screen in compound mixtures of four per well. inhibition, % at 7.6 µM. hit rate 0.02% among 120,000. AID 1242;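 active means inhibition above 30.3% in the primary screen of four-compound pools, then above 30% when the compound was retested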;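 further: compounds exposed to preformed 24 h biofilms for 48 h; 0% = untreated biofilm control and 100% = clotrimazole plus chlorhexidine kill blank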
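Test system: C. albicans CAF4-2 wild-type biofilms; buffer or medium: RPMI/MOPS medium, pH 7.0; schedule: 24 h biofilm formation, then 48 h compound exposure, 37 °C; detection: Alamar Blue fluorescence; measure: percent inhibition of biofilm viability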
TRPML3 agonist: agonists of human TRPML3 channel. HEK293 TRPML3-YFP, Fluo-8 calcium fluorescence; 100% = the carbachol control signal. activation, % at 3 µM. Q8TDD5. hit rate 0.29% among 220,000;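 active means activation above its plate's cutoff, the mean activation of the plate's test wells plus 3 SD, cut at about 12% in these data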;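 further: 0% = DMSO only wells and 100% = carbachol wells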
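Material: TRPML3-YFP stable HEK293 cells | Dosing: One concentration, 3 µM nominal, 0.3% DMSO | Timing: 125 s total fluorescence read per well | Technique: Fluo-8 calcium dye fluorescence, ex 470-495, em 515-575 nm | Measure: Percent activation from peak-to-basal fluorescence ratio, scaled between DMSO and carbachol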
Starred values were filed as active, the others as inactive; nt = no result shown; + = active, no number. Only a selection was taken, and hits are over-represented in it overall.

SMILES	ROMK primary	ABCB1 inh	zfTRPN1 agonist	ABCG2 inh	Biofilm kill mix	TRPML3 agonist
O=C(CCNC(=O)c1ccc(Cl)cc1)Nc1c(F)c(F)cc(F)c1F	-0.629	0.6	-0.8	10.8	-7.1	0.2
Clc1ncnc2scc(-c3ccccc3)c12	nt	0.2	-1.8	3.2	nt	-0.6
CC1Cc2ccccc2N1C(=S)NC(=O)c1ccc(Cl)cc1Cl (centres undefined)	7.83*	-0.5	-2.0	-5.6	18.8	-0.4
Cc1cc([N+](=O)[O-])ccc1-c1ccc(C2Nc3ccccc3C(=O)N2O)o1 (centres undefined)	nt	1.4	-0.1	7.3	nt	-0.4
O=C(O)c1ccccc1-c1ccc(/C=C/c2cc(C(F)(F)F)[nH]c(=O)n2)o1	nt	0.6	81.2*	10.9	14.2	28.1*
CCN(CC)S(=O)(=O)c1ccc(N2CCCCC2)c(C(=O)Nc2ccccc2N2CCOCC2)c1	-3.64*	4.5	-0.8	3.6	nt	0.4
Cc1cc(N)n2ncc(-c3ccc(Cl)cc3)c2n1	nt	0.5	0.3	7.7	nt	1.1
NC(=O)C1CCN(C(=O)c2ccc3c(=O)n(Cc4ccco4)c(SCC(=O)c4ccccc4)nc3c2)CC1	0.018	0.5	0.8	2.0	13.7	0.5
COc1ccnc(N=CNOCc2ccc(Cl)cc2)c1C#N	nt	nt	1.3	nt	14.2	1.1
CC(C)n1cc(NC(=O)c2cc(-c3ccccc3)on2)cn1	5.83*	0.0	0.4	12.5	nt	0.7
Cc1nnc(SCC(=O)N2CCc3ccccc32)s1	nt	42.9*	0.7	4.8	nt	0.6
Cc1cc(C(C)(C)C)ccc1OCCCCN1CCCC1	-1.44	0.5	2.3	5.0	8.1	1.8
Cc1cccc(COCC(Cc2ccccc2)N2CCN(C(=O)c3ccc(C(F)(F)F)cc3)CCC2=O)c1 (centres undefined)	-1.26	1.3	-0.4	0.4	-4.4	-0.9
CC(=O)OCC[N+](C)(C)C	1.01	0.4	75.2*	0.4	14.2	99.8*
COc1ccccc1C(=O)c1cc2ccc(O)cc2oc1=O	nt	-0.1	-0.6	0.4	6.9	-0.4
COc1ccc(/C=C2\CCCc3c2nc2ccccc2c3C(=O)O)cc1OC	nt	nt	40.2*	nt	1.8	19.3*
Cn1c(Cc2ccccc2)nnc1SCC(=O)c1ccc(Br)s1	nt	-0.1	-0.3	1.2	nt	37.7*
CCCN(Cc1ccccc1)C(=S)NC(=O)c1ccccc1[N+](=O)[O-]	4.47*	0.3	-0.4	1.4	8.2	0.4
CC(C)Cc1ccc(C(C)C(=O)Nc2ccc(O)cc2)cc1 (centres undefined)	-0.117	-0.1	44.6*	0.1	11.0	22.0*
CCOC(=O)C1=C(C)C(c2ccc(OC)cc2OC)NC(=O)N1 (centres undefined)	nt	1.2	0.8	89.7*	nt	0.5
COC(=O)c1cccc(NC(=O)Nc2ccc(Cl)c(Cl)c2)c1	nt	-0.5	19.5*	0.0	nt	6.6
CCOC(=O)c1ccc(NC(=O)COc2ccccc2CNC2CCCC2)cc1	-2.4	3.4	0.5	3.7	7.2	0.7
Cc1cccc(NC(=O)C(=O)NCCCc2ccccc2)c1	nt	0.1	-2.4	-0.2	8.2	-0.2
CCCOC(=O)c1cccc(NC(=O)COc2ccc([N+](=O)[O-])cc2)c1	-0.925	63.3*	2.2	8.9	5.4	-0.7
O=C(C[n+]1cc(-c2ccccc2)n2c1CCCCC2)c1ccc(Cl)cc1	nt	-0.1	-0.3	0.6	19.7	-0.1
SMILES	ROMK primary	ABCB1 inh	zfTRPN1 agonist	ABCG2 inh	Biofilm kill mix	TRPML3 agonist
CN(Cc1cccs1)C(=O)CCCc1c[nH]c2ccccc12	1.93	0.6	32.3*	11.6	14.5	32.0*
Fc1ccc(C2=CC(c3ccc(Br)o3)n3ncnc3N2)cc1 (centres undefined)	-3.45*	-1.7	3.5	2.1	9.4	2.4
CCOC(=O)C1=C(O)/C(=C\c2cc(C)n(-c3ccc(F)cc3)c2C)N=C1C	1.8	0.7	1.3	6.6	12.7	1.0
FC(F)(F)c1nnc2ccc(Sc3ccccn3)nn12	0.342	0.7	2.7	-0.2	28.0	1.0
COc1ccc(C(=O)/C(C#N)=N/Nc2ccc([N+](=O)[O-])cc2)cc1	6.05*	-0.2	10.6	11.2	-12.3	5.3
N#Cc1ccc(NC(=O)Nc2cccc(C#N)c2)cc1	nt	nt	22.7*	nt	6.9	12.4*
C=CCn1c(=O)[nH]c2nc3cc(N=CN(C)C)c(C)cc3nc2c1=O	nt	nt	26.9*	nt	22.6	8.6
Oc1ccc(C2C=C(c3ccc(F)cc3)Nc3ncnn32)cc1 (centres undefined)	nt	nt	1.1	nt	9.2	0.9
Cc1ccc(C(N)=Nc2ccccc2)cc1	nt	nt	1.2	nt	15.7	1.3
NC(=O)c1ccc(Oc2ccc(C(N)=O)cc2)cc1	nt	nt	0.2	nt	10.8	0.4
CCN(CC)C(=O)c1ccc(/C=C/c2c[nH]c3ccccc23)[n+](C)c1	nt	0.3	2.9	1.8	-1.8	0.9
COc1cccc(CN2CCN(Cc3cc4ccccc4[nH]3)CC2CCO)c1 (centres undefined)	nt	nt	28.2*	nt	25.6	11.3
O=C(c1cc2nc(-c3cccs3)cc(C(F)(F)F)n2n1)N1CCCc2ccccc21	0.189	20.4	-1.8	100.2*	nt	0.8
CC(c1ccccc1C(O)(c1ccccc1)c1ccccc1)N(C)C (centres undefined)	nt	1.1	21.9*	1.1	8.9	15.2*
S=c1[nH]cnc2sc(-c3ccccc3)cc12	7.73*	-1.1	-0.7	-2.4	18.3	-0.3
O=C1c2cccc3cccc(c23)C(=O)N1CC1CCN(CC(O)COCc2ccc3c(c2)OCO3)CC1 (centres undefined)	-2.92	0.6	-2.3	4.2	-13.7	0.5
COc1ccc(S(=O)(=O)N(C)CC(=O)NCCC2=CCCCC2)cc1OC	0.116	1.0	-0.3	6.5	nt	0.5
CCC1=C(OC(=O)N(CC)CC)N2C(=O)OC(=NCCOC)[C@]2(Cc2ccccc2)[C@H]2C1=CC[C@H]1C(=O)N(C)C(=O)[C@H]12	nt	nt	nt	nt	-0.4	nt
CCOC(=O)c1ccc(NC(=O)Nc2ccc(F)cc2)cc1	-0.687	-0.1	20.9*	4.8	nt	10.2
Oc1c(Br)cc2oc3c(c2c1CNCc1ccccc1)CCCC3	2.88*	0.2	-2.2	1.4	nt	-0.1
CCOC(=O)CC1C(=O)NCCN1c1nc2ccc(C)cn2c(=O)c1/C=C1\SC(=S)N(CC(C)C)C1=O (centres undefined)	nt	nt	31.8*	nt	5.7	5.3
CCOC(=O)c1ccc(-c2ccc(C3Nc4ccccc4C(=O)N3O)o2)cc1 (centres undefined)	-3.77*	-0.1	-1.0	-1.4	16.9	-0.9
